Experimental data: ChEMBL document CHEMBL1770063, “Synthesis and cytotoxic activity of benzo[a]acronycine and benzo[b]acronycine substituted on the A ring” (Eur J Med Chem, 2011)

Columns and labels:
[1] = Cytotoxicity against human KB-3-1 cells after 96 hrs by MTA assay; type: functional, cell-based; settings: KB 3-1, 96 h
Method in brief: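 KB-3-1 cells grown in DMEM with 10% fetal calf serum, 2 mM L-glutamine, penicillin/streptomycin, 10 mM HEPES (pH 7.4). Exposed to nine serial drug dilutions in triplicate for 96 h (four doubling times); microculture tetrazolium read-out. IC50 is the concentration reducing optical density by 50% relative to untreated controls.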

L1210 = assay: Cytotoxicity against mouse L1210 cells after 48 hrs by MTA assay; type: functional, cell-based; settings: L1210, 48 h
Method in brief: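 L1210 cells maintained in RPMI 1640 plus 10% fetal calf serum, 2 mM L-glutamine, penicillin/streptomycin and 10 mM HEPES (pH 7.4). Drug given at nine serial dilutions, triplicate, for 48 h (four doubling times), then tetrazolium microculture assay. IC50 is the concentration giving 50% lower optical density than untreated controls.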

In the case of `CC1(C)C=Cc2c(cc(O)c3c(=O)c4c(ccc5cc(Br)ccc54)[nH]c23)O1`, the IC50 [1] is reported as 1700 nM and the IC50 (L1210) is reported as 3400 nM.

For `C#CC(C)(C)Oc1cc(O)c2c(=O)c3c4ccc(Br)cc4ccc3n3c2c1C(C)(C)C3=C`, the IC50 [1] was 37100 nM and the IC50 (L1210) was 51100 nM.

For `C=C1n2c3ccc4cc(Br)ccc4c3c(=O)c3c(O)cc(O)c(c32)C1(C)C`, the IC50 [1] was 2500 nM and the IC50 (L1210) was 7300 nM.

In the case of `COc1cc2c(c3c1c(=O)c1c4ccc(Br)cc4ccc1n3C)C=CC(C)(C)O2`, the IC50 [1] is reported as 1300 nM and the IC50 (L1210) is reported as 490 nM.

`Cn1c2cc3ccc(Br)cc3cc2c(=O)c2c(O)cc3c(c21)C=CC(C)(C)O3` gave an IC50 [1] of 14300 nM and an IC50 (L1210) of 645 nM.

`COc1cc2c(c3c1c(=O)c1cc4cc(Br)ccc4cc1n3C)C=CC(C)(C)O2` showed an IC50 [1] of 9900 nM and an IC50 (L1210) of 2200 nM.

With `COc1cc2c(c3c1c(=O)c1cc4ccccc4cc1n3C)[C@H]1OC(=O)O[C@H]1C(C)(C)O2` (racemic) the IC50 (L1210) was 16 nM.

Work on `COc1cc2c(c3c1c(=O)c1c4ccc(Br)cc4ccc1n3C)[C@@H](O)[C@@H](O)C(C)(C)O2` (racemic) yielded an IC50 [1] of 5500 nM and an IC50 (L1210) of 7600 nM.

With `COc1cc2c(c3c1c(=O)c1c4ccc(Br)cc4ccc1n3C)[C@@H](OC(C)=O)[C@@H](OC(C)=O)C(C)(C)O2` (racemic) the IC50 [1] was 40 nM and the IC50 (L1210) was 400 nM.

`COc1cc2c(c3c1c(=O)c1c4ccc(Br)cc4ccc1n3C)[C@H]1OC(=O)O[C@H]1C(C)(C)O2` (racemic) showed an IC50 [1] of 15 nM and an IC50 (L1210) of 80 nM.

`COc1cc2c(c3c1c(=O)c1cc4cc(Br)ccc4cc1n3C)[C@@H](O)[C@@H](O)C(C)(C)O2` (racemic) gave an IC50 [1] of 36300 nM and an IC50 (L1210) of 225 nM.

In the case of `COc1cc2c(c3c1c(=O)c1cc4cc(Br)ccc4cc1n3C)[C@@H](OC(C)=O)[C@@H](OC(C)=O)C(C)(C)O2` (racemic), the IC50 [1] is reported as 115 nM and the IC50 (L1210) is reported as 600 nM.

Work on `COc1cc2c(c3c1c(=O)c1cc4cc(Br)ccc4cc1n3C)[C@H]1OC(=O)O[C@H]1C(C)(C)O2` (racemic) yielded an IC50 [1] of 11 nM and an IC50 (L1210) of 34 nM.

In the case of `COc1cc2c(c3c1c(=O)c1c4ccccc4ccc1n3C)[C@@H](OC(C)=O)[C@@H](OC(C)=O)C(C)(C)O2` (racemic), the IC50 [1] is reported as 140 nM and the IC50 (L1210) is reported as 730 nM.

Compound `COc1cc2c(c3c1c(=O)c1c4ccccc4ccc1n3C)[C@H]1OC(=O)O[C@H]1C(C)(C)O2` (racemic) has an IC50 [1] of 15 nM and an IC50 (L1210) of 59 nM.

`COc1cc2c(c3c1c(=O)c1cc4ccccc4cc1n3C)[C@@H](OC(C)=O)[C@@H](OC(C)=O)C(C)(C)O2` (racemic) gave an IC50 [1] of 95 nM.

Compound `COc1cc2c(c3c1c(=O)c1c4ccccc4ccc1n3C)C=CC(C)(C)O2` [BENZO[A]ACRONYCINE] has an IC50 [1] of 8600 nM.

Compound `COc1cc2c(c3c1c(=O)c1cc4ccccc4cc1n3C)C=CC(C)(C)O2` [BENZO[B]ACRONYCINE] has an IC50 [1] of 3400 nM.
